Source: ChEMBL document CHEMBL3098082, “Design, synthesis, molecular docking and 3D-QSAR studies of potent inhibitors of enoyl-acyl carrier protein reductase as potential antimycobacterial agents” (Eur J Med Chem, 2014)
Values after ≈ are worked out from the molar mass of the structure shown.

Experiments:
[1] = test system: Mycobacterium tuberculosis; assay: Antimycobacterial activity against Mycobacterium tuberculosis H37Rv after 5 days by microplate alamar blue assay; format: functional; conditions: for MIC: Mycobacterium tuberculosis, H37Rv, 120 h
Summary of the method: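 M. tuberculosis H37Rv in Middlebrook 7H9 broth; compounds serially diluted on plate at 0.2–100 […] (so in the source); isoniazid reference. Incubated 37 C, 5 days, then 1:1 alamar blue/10% Tween 80 added, further 24 h. Blue = no growth, pink = growth; MIC = lowest concentration preventing blue-to-pink change.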

[2] = test system: Vero; assay: Cytotoxicity against african green monkey Vero cells by MTT assay; format: cell-based; conditions: Chlorocebus sabaeus
[3] = test system: A549; assay: Cytotoxicity against human A549 cells by MTT assay; format: cell-based

SMILES	-logMIC [1]	MIC [1]	IC50 [2]	IC50 [3]
C/C(=N\NC(=O)COc1ccc(Cl)cc1)c1ccc(-n2c(C)ccc2C)cc1	5.505	3.12 µg/mL (≈ 7.89 µM)		
C/C(=N\Nc1ccc([N+](=O)[O-])cc1[N+](=O)[O-])c1ccc(-n2cccc2)cc1	4.903	12.5 µg/mL (≈ 34.2 µM)		
C/C(=N\NC(=O)c1ccc(-n2cccc2)cc1)c1ccc(-n2cccc2)cc1	4.903	12.5 µg/mL (≈ 33.9 µM)		
C/C(=N\NC(=O)c1ccc(C)cc1)c1ccc(-n2c(C)ccc2C)cc1	4.602	25 µg/mL (≈ 72.4 µM)		
C/C(=N\NC(=O)c1ccc(Br)cc1)c1ccc(-n2cccc2)cc1	4.301	50 µg/mL (≈ 131 µM)		
C/C(=N\NC(=O)COc1cccc2ccccc12)c1ccc(-n2c(C)ccc2C)cc1	6.699	0.2 µg/mL (≈ 0.486 µM)	277 µM	269 µM
CC(=O)Nc1ccc(S(=O)(=O)N/N=C(\C)c2ccc(-n3cccc3)cc2)cc1	6.699	0.2 µg/mL (≈ 0.504 µM)	263 µM	257 µM
C/C(=N\NC(=O)COc1ccccc1)c1ccc(-n2cccc2)cc1	4.903	12.5 µg/mL (≈ 37.5 µM)		
C/C(=N\NC(=O)COc1ccc(Br)cc1)c1ccc(-n2cccc2)cc1	4.301	50 µg/mL (≈ 121 µM)		
C/C(=N\NC(=O)c1ccccc1)c1ccc(-n2c(C)ccc2C)cc1	4.602	25 µg/mL (≈ 75.4 µM)		
C/C(=N\NC(=O)COc1ccc(Br)cc1)c1ccc(-n2c(C)ccc2C)cc1	5.204	6.25 µg/mL (≈ 14.2 µM)		
C/C(=N\NC(=O)c1ccc(-n2c(C)ccc2C)cc1)c1ccc(-n2cccc2)cc1	4.602	25 µg/mL (≈ 63.1 µM)		
C/C(=N\NC(=O)c1ccc(Cl)cc1)c1ccc(-n2cccc2)cc1	4.301	50 µg/mL (≈ 148 µM)		
C/C(=N\NC(=O)c1ccccc1Cl)c1ccc(-n2c(C)ccc2C)cc1	4.903	12.5 µg/mL (≈ 34.2 µM)		
C/C(=N\NC(=O)c1ccc(O)cc1)c1ccc(-n2cccc2)cc1	4.903	12.5 µg/mL (≈ 39.1 µM)		
C/C(=N\NS(=O)(=O)c1ccc(N)cc1)c1ccc(-n2c(C)ccc2C)cc1	4.903	12.5 µg/mL (≈ 32.7 µM)		
C/C(=N\NS(=O)(=O)c1ccc(C)cc1)c1ccc(-n2cccc2)cc1	6.097	0.8 µg/mL (≈ 2.26 µM)		
C/C(=N\NC(=O)COc1ccc(C)cc1)c1ccc(-n2c(C)ccc2C)cc1	5.505	3.12 µg/mL (≈ 8.32 µM)		
C/C(=N\NC(=O)c1cccnc1)c1ccc(-n2cccc2)cc1	4.301	50 µg/mL (≈ 164 µM)		
C/C(=N\NC(=O)c1ccccc1)c1ccc(-n2cccc2)cc1	4.301	50 µg/mL (≈ 165 µM)		
C/C(=N\Nc1ccc([N+](=O)[O-])cc1[N+](=O)[O-])c1ccc(-n2c(C)ccc2C)cc1	4.903	12.5 µg/mL (≈ 31.8 µM)		
C/C(=N\NC(=O)c1cccnc1)c1ccc(-n2c(C)ccc2C)cc1	4	100 µg/mL (≈ 301 µM)		
C/C(=N\NC(=O)COc1ccc2ccccc2c1)c1ccc(-n2cccc2)cc1	6.699	0.2 µg/mL (≈ 0.522 µM)	249 µM	247 µM
C/C(=N\NC(=O)COc1ccc(O)cc1)c1ccc(-n2cccc2)cc1	4.602	25 µg/mL (≈ 71.6 µM)		
C/C(=N\NC(=O)c1ccc(-n2c(C)ccc2C)cc1)c1ccc(-n2c(C)ccc2C)cc1	4.602	25 µg/mL (≈ 58.9 µM)		
C/C(=N\NC(=O)COc1c(Cl)cc(Cl)cc1Cl)c1ccc(-n2cccc2)cc1	4.301	50 µg/mL (≈ 114 µM)		
C/C(=N\NC(=O)COc1ccc(C)cc1)c1ccc(-n2cccc2)cc1	4.903	12.5 µg/mL (≈ 36 µM)		

SMILES	-logMIC [1]	MIC [1]	IC50 [2]	IC50 [3]
C/C(=N\NC(=O)COc1ccc(Cl)cc1)c1ccc(-n2cccc2)cc1	4.903	12.5 µg/mL (≈ 34 µM)		
C/C(=N\NC(=O)COc1ccccc1Cl)c1ccc(-n2cccc2)cc1	4.602	25 µg/mL (≈ 68 µM)		
C/C(=N\NC(=O)COc1ccccc1Cl)c1ccc(-n2c(C)ccc2C)cc1	4.301	50 µg/mL (≈ 126 µM)		
CC(=O)Nc1ccc(S(=O)(=O)N/N=C(\C)c2ccc(-n3c(C)ccc3C)cc2)cc1	6.097	0.8 µg/mL (≈ 1.88 µM)		
C/C(=N\NC(=O)COc1ccccc1)c1ccc(-n2c(C)ccc2C)cc1	6.097	0.8 µg/mL (≈ 2.21 µM)		
C/C(=N\NC(N)=O)c1ccc(-n2c(C)ccc2C)cc1	4.301	50 µg/mL (≈ 185 µM)		
C/C(=N\NC(=O)c1ccncc1)c1ccc(-n2cccc2)cc1	4.301	50 µg/mL (≈ 164 µM)		
C/C(=N\NC(N)=S)c1ccc(-n2c(C)ccc2C)cc1	4.301	50 µg/mL (≈ 175 µM)		
C/C(=N\Nc1ccccc1)c1ccc(-n2cccc2)cc1	4.903	12.5 µg/mL (≈ 45.4 µM)		
C/C(=N\NC(=O)c1ccccc1Cl)c1ccc(-n2cccc2)cc1	4.602	25 µg/mL (≈ 74 µM)		
C/C(=N\NC(N)=S)c1ccc(-n2cccc2)cc1	4.301	50 µg/mL (≈ 194 µM)		
C/C(=N\NC(=O)c1ccncc1)c1ccc(-n2c(C)ccc2C)cc1	4	100 µg/mL (≈ 301 µM)		
NNC(=O)c1ccncc1 [ISONIAZID]		0.25 µg/mL (≈ 1.82 µM)	> 450 µM	> 450 µM
C/C(=N\NC(=O)COc1cccc2ccccc12)c1ccc(-n2cccc2)cc1	6.398	0.4 µg/mL (≈ 1.04 µM)	240 µM	243 µM
C/C(=N\NC(N)=O)c1ccc(-n2cccc2)cc1	4	100 µg/mL (≈ 413 µM)		
C/C(=N\NC(=O)c1ccc(O)cc1)c1ccc(-n2c(C)ccc2C)cc1	4.602	25 µg/mL (≈ 72 µM)		
Oc1cc(Cl)ccc1Oc1ccc(Cl)cc1Cl [TRICLOSAN]		10 µg/mL (≈ 34.5 µM)		
C/C(=N\NC(=O)c1ccc(-n2cccc2)cc1)c1ccc(-n2c(C)ccc2C)cc1	4.301	50 µg/mL (≈ 126 µM)		
C/C(=N\NC(=O)COc1ccc2ccccc2c1)c1ccc(-n2c(C)ccc2C)cc1	6.699	0.2 µg/mL (≈ 0.486 µM)	255 µM	260 µM
C/C(=N\NS(=O)(=O)c1ccc(N)cc1)c1ccc(-n2cccc2)cc1	5.204	6.25 µg/mL (≈ 17.6 µM)		
C/C(=N\Nc1ccccc1)c1ccc(-n2c(C)ccc2C)cc1	4.602	25 µg/mL (≈ 82.4 µM)		
C/C(=N\NC(=O)c1ccc(Br)cc1)c1ccc(-n2c(C)ccc2C)cc1	4.602	25 µg/mL (≈ 60.9 µM)		
C/C(=N\NC(=O)c1ccc(C)cc1)c1ccc(-n2cccc2)cc1	4.301	50 µg/mL (≈ 158 µM)		
C/C(=N\NS(=O)(=O)c1ccc(C)cc1)c1ccc(-n2c(C)ccc2C)cc1	6.398	0.4 µg/mL (≈ 1.05 µM)	279 µM	277 µM
C/C(=N\NC(=O)COc1c(Cl)cc(Cl)cc1Cl)c1ccc(-n2c(C)ccc2C)cc1	4.903	12.5 µg/mL (≈ 26.9 µM)		
C/C(=N\NC(=O)c1ccc(Cl)cc1)c1ccc(-n2c(C)ccc2C)cc1	4.602	25 µg/mL (≈ 68.3 µM)		
C/C(=N\NC(=O)COc1ccc(O)cc1)c1ccc(-n2c(C)ccc2C)cc1	4.602	25 µg/mL (≈ 66.2 µM)		
